Measured values as given in publication PMC3223964 (ACS chemical neuroscience, 2011).
pEC50, pIC50: −log10 of the molar value.

Assays:
KCNQ2 channels [1] = molecular target: T1, KCNQ2 channels (Homo sapiens, UniProt O43526); experiment: Thallium-based fluorescence; assay type: cell-based; conditions: 10-point CRC
Outline: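 Thallium influx read with FluxOR dye. Cells were plated at 6500/well on poly-D-lysine, cultured overnight at 37 °C and 5% CO2, and dye-loaded 90 min at room temperature in the dark. Assay buffer was HBSS with 5.8 mM K+, with 20 min compound preincubation. Stimulus brought final K+ to 15.8 mM and Tl+ to 5 mM. Reading was at 1 Hz for 10 s baseline plus 110 s; ΔF/F0 over 120 s was normalized to activator and buffer controls.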

KCNQ2 channels [2] = molecular target: T1, KCNQ2 channels; experiment: IonWorks automated electrophysiology; assay type: cell-based; conditions: IW EC50, KCNQ2 (enhancement of KCNQ2 currents), -10 mV step potential
Outline: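 Perforated-patch population clamp (IonWorks Quattro) on CHO cells stably expressing KCNQ2. Cells were freshly detached and seeded at 7000 cells/well in HEPES/glucose saline at pH 7.4, then perforated with 50 μg/mL amphotericin B in KCl/K-gluconate internal solution at pH 7.2. Steady-state current at the end of a 2000 ms depolarizing step was read before and after 3 min compound, as % change per well. Dosing was 8 points, 3-fold from 30 μM, in quadruplicate. Conductance was current divided by driving force; ΔV1/2 came from the same cells.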

KCNQ1 [3] = molecular target: T2, KCNQ1 (Homo sapiens, UniProt P51787); experiment: Tl+ flux assay, KCNQ1; assay type: cell-based
KCNQ1/KCNE1 [4] = molecular target: T3, KCNQ1/KCNE1 (Homo sapiens, UniProt P51787); experiment: Tl+ flux assay, KCNQ1/E1; assay type: cell-based
KCNQ3 = KCNQ3 (Homo sapiens, UniProt O43525); experiment: Tl+ flux assay, KCNQ3; assay type: cell-based
KCNQ4 [5] = molecular target: T4, KCNQ4 (Homo sapiens, UniProt P56696); experiment: Tl+ flux assay, KCNQ4; assay type: cell-based; conditions: versus KCNQ2, Tl+ flux assay
KCNQ5 = KCNQ5 (Homo sapiens, UniProt Q9NR82); experiment: Tl+ flux assay, KCNQ5; assay type: cell-based
Kir2.1 = molecular target: T5, Kir2.1 (Homo sapiens, UniProt P63252); experiment: Tl+ flux assay, Kir2.1; assay type: cell-based
T5 sequence (P63252 1-427): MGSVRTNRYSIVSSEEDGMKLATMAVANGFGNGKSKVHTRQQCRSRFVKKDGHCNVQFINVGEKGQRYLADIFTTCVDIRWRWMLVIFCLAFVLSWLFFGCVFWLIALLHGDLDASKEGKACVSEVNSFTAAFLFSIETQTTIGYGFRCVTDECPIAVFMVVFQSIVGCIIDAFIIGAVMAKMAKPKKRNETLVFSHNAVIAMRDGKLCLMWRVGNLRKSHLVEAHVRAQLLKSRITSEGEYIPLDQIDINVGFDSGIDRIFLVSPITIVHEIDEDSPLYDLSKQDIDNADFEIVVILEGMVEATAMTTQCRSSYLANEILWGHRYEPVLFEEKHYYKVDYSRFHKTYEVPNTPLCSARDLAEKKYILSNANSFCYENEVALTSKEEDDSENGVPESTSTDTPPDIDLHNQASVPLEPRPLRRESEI

KCNQ1 [6] = molecular target: T2, KCNQ1; experiment: IonWorks automated electrophysiology, KCNQ1; assay type: cell-based
Outline: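 KCNQ1 cells in IonWorks perforated-patch mode (50 μg/mL amphotericin B), with extracellular saline at pH 7.4. Cells were depolarized to +40 mV from the holding potential, and current was measured during the +40 mV step before and 3 min after compound. No liquid junction correction was applied; sampling was 0.625 kHz. EC50 came from 8-point, 3-fold dilutions from 30 μM, in quadruplicate.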

KCNQ1/KCNE1 [7] = molecular target: T3, KCNQ1/KCNE1; experiment: IonWorks automated electrophysiology, KCNQ1/KCNE1; assay type: cell-based
Outline: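 KCNQ1/KCNE1 cells in IonWorks perforated patch (50 μg/mL amphotericin B) at pH 7.4 extracellular. The protocol was a 3000 ms depolarizing step to +40 mV, then a 500 ms hyperpolarizing step. Steady-state current at +40 mV was read before and after 3 min compound exposure. Concentration-response was 8 points, 3-fold from 30 μM, in quadruplicate; sampling was 0.625 kHz.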

KCNQ2/KCNQ3 = KCNQ2/KCNQ3 (Homo sapiens, UniProt O43525+O43526); experiment: IonWorks automated electrophysiology, KCNQ2/KCNQ3; assay type: cell-based
Outline: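 KCNQ2/KCNQ3-expressing cells on IonWorks population patch clamp, perforated with 50 μg/mL amphotericin B, extracellular pH 7.4 and internal pH 7.2. The KCNQ2 voltage protocol was used: a 2000 ms depolarizing step, with steady-state current read at step end before and 3 min after compound. Wells needed >100 pA current and >30 MΩ seal. Dosing was 8 points, 3-fold from 30 μM, in quadruplicate.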

KCNQ4 [8] = molecular target: T4, KCNQ4; experiment: IonWorks automated electrophysiology, KCNQ4; assay type: cell-based; conditions: versus KCNQ2, IonWorks
hERG = hERG (Homo sapiens, UniProt Q12809); experiment: IonWorks automated electrophysiology, hERG; assay type: cell-based
CYP1A2 = molecular target: T6, CYP1A2 (Homo sapiens, UniProt P05177); experiment: CYP450 inhibition, CYP1A2; assay type: in vitro ADME
T6 sequence (P05177 1-516): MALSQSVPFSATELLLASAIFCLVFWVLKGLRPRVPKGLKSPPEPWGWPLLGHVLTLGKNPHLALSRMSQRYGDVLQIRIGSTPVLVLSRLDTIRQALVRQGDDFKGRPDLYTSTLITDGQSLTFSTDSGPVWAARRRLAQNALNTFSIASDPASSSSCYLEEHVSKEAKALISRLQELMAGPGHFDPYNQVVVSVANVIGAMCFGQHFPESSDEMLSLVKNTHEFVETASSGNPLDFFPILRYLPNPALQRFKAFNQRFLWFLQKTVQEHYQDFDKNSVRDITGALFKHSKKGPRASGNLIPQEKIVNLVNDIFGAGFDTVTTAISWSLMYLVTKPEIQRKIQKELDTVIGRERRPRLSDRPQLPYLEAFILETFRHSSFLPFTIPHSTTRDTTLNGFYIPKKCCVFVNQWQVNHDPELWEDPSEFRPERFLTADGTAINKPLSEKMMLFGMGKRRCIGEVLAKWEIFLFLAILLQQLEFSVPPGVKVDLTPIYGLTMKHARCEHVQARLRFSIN

CYP2C9 = CYP2C9 (Homo sapiens, UniProt P11712); experiment: CYP450 inhibition, CYP2C9; assay type: in vitro ADME
CYP3A4 = CYP3A4 (Homo sapiens, UniProt P08684); experiment: CYP450 inhibition, CYP3A4; assay type: in vitro ADME
CYP2D6 = CYP2D6 (Homo sapiens, UniProt P10635); experiment: CYP450 inhibition, CYP2D6; assay type: in vitro ADME
[9] = Snapshot in vivo PK study, plasma and brain levels after IP administration; conditions: 10 mg/kg
[10] = tested on: 68 GPCRs, ion channels and transporters; experiment: Ricerca Lead Profiling Screen; assay type: binding; conditions: 10 μM

Chain of hERG (Q12809 whole entry): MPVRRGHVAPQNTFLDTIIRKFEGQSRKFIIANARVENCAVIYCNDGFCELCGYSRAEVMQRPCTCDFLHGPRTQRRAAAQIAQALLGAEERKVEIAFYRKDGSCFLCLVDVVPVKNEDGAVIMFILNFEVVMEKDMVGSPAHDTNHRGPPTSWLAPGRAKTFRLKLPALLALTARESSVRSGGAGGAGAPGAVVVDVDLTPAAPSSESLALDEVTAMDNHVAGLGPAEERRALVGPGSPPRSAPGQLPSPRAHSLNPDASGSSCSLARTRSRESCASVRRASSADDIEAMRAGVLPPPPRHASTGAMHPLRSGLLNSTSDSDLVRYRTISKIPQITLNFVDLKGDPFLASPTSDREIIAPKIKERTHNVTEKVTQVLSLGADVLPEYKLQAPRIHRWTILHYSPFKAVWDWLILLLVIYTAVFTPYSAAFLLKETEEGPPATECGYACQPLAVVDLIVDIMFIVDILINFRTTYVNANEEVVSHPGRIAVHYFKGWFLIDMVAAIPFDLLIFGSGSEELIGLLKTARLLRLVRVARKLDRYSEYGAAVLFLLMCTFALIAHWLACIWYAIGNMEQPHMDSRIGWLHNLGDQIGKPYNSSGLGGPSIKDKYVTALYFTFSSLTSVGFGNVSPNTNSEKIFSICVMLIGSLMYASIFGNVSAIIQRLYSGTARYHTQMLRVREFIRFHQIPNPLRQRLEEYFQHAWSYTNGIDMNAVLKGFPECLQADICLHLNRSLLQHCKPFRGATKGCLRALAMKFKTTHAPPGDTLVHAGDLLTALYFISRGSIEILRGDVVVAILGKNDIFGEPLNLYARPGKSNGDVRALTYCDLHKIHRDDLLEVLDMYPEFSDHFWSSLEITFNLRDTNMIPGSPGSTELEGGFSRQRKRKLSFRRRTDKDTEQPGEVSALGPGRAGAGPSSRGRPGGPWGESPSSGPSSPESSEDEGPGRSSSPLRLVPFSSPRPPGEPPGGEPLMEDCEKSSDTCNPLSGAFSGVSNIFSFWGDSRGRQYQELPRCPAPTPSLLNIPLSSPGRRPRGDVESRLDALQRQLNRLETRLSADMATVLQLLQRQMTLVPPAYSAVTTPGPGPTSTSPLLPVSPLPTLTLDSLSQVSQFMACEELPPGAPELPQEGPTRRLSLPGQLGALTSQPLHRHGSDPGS
Chain of CYP2D6 (P10635 whole entry): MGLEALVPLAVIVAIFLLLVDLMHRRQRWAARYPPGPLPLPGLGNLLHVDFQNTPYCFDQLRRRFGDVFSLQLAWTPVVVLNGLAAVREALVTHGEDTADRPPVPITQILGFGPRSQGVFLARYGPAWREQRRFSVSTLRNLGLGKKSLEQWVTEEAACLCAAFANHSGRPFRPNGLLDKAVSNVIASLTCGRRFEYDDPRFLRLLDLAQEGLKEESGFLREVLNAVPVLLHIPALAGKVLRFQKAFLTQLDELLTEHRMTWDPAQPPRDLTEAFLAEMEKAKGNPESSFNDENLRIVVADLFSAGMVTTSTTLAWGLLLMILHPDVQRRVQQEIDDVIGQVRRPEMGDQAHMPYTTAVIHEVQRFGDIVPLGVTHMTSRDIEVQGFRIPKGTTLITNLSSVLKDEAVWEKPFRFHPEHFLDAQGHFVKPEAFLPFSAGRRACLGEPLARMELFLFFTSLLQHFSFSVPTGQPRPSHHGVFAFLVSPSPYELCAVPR
Chain of CYP3A4 (P08684 whole entry): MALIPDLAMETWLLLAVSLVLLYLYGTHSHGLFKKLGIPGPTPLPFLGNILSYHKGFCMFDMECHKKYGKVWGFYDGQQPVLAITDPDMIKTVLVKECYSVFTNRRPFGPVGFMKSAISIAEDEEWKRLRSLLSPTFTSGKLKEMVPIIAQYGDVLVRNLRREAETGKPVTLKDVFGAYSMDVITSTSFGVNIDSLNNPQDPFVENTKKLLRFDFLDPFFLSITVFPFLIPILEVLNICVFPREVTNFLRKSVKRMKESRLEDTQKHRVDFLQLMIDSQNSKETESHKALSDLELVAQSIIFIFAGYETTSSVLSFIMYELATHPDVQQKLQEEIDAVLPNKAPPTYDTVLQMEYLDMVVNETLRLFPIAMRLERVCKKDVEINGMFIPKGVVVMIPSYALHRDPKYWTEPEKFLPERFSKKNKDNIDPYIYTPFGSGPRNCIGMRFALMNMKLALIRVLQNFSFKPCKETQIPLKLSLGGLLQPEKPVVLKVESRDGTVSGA
Chain of CYP2C9 (P11712 whole entry): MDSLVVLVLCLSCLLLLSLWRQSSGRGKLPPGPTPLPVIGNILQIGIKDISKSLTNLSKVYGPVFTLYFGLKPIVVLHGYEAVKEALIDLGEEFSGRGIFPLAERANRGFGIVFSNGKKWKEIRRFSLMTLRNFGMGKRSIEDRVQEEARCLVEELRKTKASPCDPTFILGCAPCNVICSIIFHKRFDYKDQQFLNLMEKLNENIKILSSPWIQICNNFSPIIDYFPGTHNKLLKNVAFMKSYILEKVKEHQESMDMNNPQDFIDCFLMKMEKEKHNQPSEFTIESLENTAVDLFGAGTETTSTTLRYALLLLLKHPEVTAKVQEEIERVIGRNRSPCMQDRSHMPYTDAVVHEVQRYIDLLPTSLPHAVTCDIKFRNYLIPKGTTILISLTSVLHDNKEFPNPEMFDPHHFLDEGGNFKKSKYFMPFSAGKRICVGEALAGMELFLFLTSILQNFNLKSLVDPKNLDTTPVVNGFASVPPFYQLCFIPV

Q: Which results are given for `Cc1cc(C)c(NC(=O)C2CC3CCC2C3)c(C)c1` (stereo not drawn) [compound 1, N-Mesitylbicyclo[2.2.1]heptane-2-carboxamide]?
A: maximal increase in Tl+ influx, KCNQ2 (KCNQ2 channels [1]): 56%; pEC50 (KCNQ2 channels [1]; Tl+ EC50, KCNQ2, fluorescent Tl+ influx assay): 6.44; pEC50 (KCNQ2 channels [2]): 6.64; pEC50 (KCNQ1 [3]): < 4.52; selectivity ratio at 20 min (KCNQ1 [3]): > 80; pEC50 (KCNQ1/KCNE1 [4]): < 4.52; selectivity ratio at 20 min (KCNQ1/KCNE1 [4]): > 80; pEC50 (KCNQ3): < 4.52; Fold selectivity (Tl+), KCNQ3 (KCNQ3; versus KCNQ2, Tl+ flux assay): >80 fold; Fold selectivity (Tl+), KCNQ4 (KCNQ4 [5]): 6.7 fold; pEC50 (KCNQ5): < 4.52; Fold selectivity (Tl+), KCNQ5 (KCNQ5; versus KCNQ2, Tl+ flux assay): >80 fold; pEC50 (Kir2.1): < 5.00; Fold selectivity (Tl+), Kir2.1 (Kir2.1; versus KCNQ2, Tl+ flux assay): >27 fold; pEC50 (KCNQ1 [6]): < 4.52; selectivity ratio at 3 min (KCNQ1 [6]; pH 7.4): > 80; pEC50 (KCNQ1/KCNE1 [7]): < 4.52; selectivity ratio at 3 min (KCNQ1/KCNE1 [7]; pH 7.4): > 80; pEC50 (KCNQ2/KCNQ3): 6.43; Fold selectivity (IW), KCNQ2/3 (KCNQ2/KCNQ3; versus KCNQ2, IonWorks): 1 fold; Fold selectivity (IW), KCNQ4 (KCNQ4 [8]): 1.4 fold; pEC50 (hERG): < 5.00; selectivity ratio (hERG; human): > 28; pIC50 (CYP1A2): < 4.52; pIC50 (CYP2C9): < 4.52; pIC50 (CYP3A4): < 4.52; pIC50 (CYP2D6): < 4.52; concentration at 1 h ([9]; brain): 476 nM; concentration at 1 h ([9]; plasma): 1260 nM; inhibition of radio ligand binding, panel of 68 GPCRs, ion channels and transporters [10]: ≤ 50%
